Laboratory results as given in ChEMBL document CHEMBL2169847, “New tricks for an old natural product: discovery of highly potent evodiamine derivatives as novel antitumor agents by systemic structure-activity relationship analysis and biological evaluations” (J Med Chem, 2012).
Activity calls are given as the source filed them. The rule behind the calls is not given here.

Columns and labels:
[1] = system: Nucleic Acid; assay: Binding affinity at calf thymus DNA at 50 uM after 20 mins by UV/vis absorbance titration based assay; type: nucleic-acid assay; details: Bos taurus
Summary of the method: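 ct-DNA in DPBS pH 7.4, concentration set by A260 (13200 M⁻¹/cm per bp). Compounds at 50 μM in DPBS with 1% DMSO, with or without ct-DNA 0−100 μM. After 20 min equilibration at room temperature, absorption spectra recorded over 220−400 nm in a microplate reader. Hypochromic or bathochromic shifts taken as the sign of binding.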

[2] = system: HCT-116; assay: Cytotoxicity against human HCT116 cells incubated for 72 hrs by MTT assay; type: functional; details: HCT-116, 72 h
Summary of the method: (§1)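 MTT assay. Cells seeded at 5 × 10³/well and grown 24 h at 37 °C, 5% CO₂. Compounds added at several concentrations in triplicate wells, with 0.1% DMSO control, for 72 h. MTT then added for 4 h, formazan dissolved in DMSO, and absorbance read at 570 nm. GI₅₀ by Logit method; three experiments.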

[3] = target: T1, DNA topoisomerase 1 (Homo sapiens) (UniProt P11387); assay: Inhibition of Top1 assessed as stabilization of Top1-pUC19 DNA cleavage complex measuring increase of nicked DNA at 100 uM incubated for 15 mins by electrophoresis method
T1 sequence (whole entry): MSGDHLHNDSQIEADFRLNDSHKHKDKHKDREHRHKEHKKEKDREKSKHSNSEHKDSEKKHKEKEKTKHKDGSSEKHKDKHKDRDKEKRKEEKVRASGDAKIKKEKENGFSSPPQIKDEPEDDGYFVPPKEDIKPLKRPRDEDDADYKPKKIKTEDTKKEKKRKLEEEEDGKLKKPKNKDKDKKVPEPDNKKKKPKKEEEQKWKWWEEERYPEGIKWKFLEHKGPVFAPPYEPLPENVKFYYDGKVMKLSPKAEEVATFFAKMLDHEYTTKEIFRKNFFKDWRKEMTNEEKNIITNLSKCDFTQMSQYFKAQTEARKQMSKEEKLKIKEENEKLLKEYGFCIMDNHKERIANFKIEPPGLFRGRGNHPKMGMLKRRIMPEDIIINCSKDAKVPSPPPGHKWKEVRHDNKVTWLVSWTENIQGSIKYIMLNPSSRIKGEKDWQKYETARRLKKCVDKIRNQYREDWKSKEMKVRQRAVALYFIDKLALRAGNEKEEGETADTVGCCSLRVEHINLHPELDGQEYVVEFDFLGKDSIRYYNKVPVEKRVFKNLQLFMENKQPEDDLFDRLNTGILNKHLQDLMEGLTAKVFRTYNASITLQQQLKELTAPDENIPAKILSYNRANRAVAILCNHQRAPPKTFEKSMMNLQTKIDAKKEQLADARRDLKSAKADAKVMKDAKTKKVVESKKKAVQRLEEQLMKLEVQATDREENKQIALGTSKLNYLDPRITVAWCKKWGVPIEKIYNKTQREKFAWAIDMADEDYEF

[4] = target: DNA topoisomerase 2-alpha (Homo sapiens) (UniProt P11388); assay: Inhibition of human Top2alpha assessed as stabilization of Top2-pBr322 DNA cleavage complex measuring linear DNA formation at 100 uM incubated for 20 mins by electrophoresis method
Summary of the method: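 Top2α drug screening kit with 8 units hTop2α and pBR322 plasmid. After reaction, proteinase K (200 μg/mL final) 20 min at 50 °C. Electrophoresis in TAE with 0.5 μg/mL ethidium bromide to resolve nicked, linear, relaxed and supercoiled forms.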

[5] = system: Nucleic Acid; assay: Induction of DNA intercalation in Escherichia coli pBR322 DNA assessed as induction of supercoiled DNA at 100 uM incubated for 15 mins by electrophoresis based Top1 unwinding assay; type: nucleic-acid assay
[6] = system: MDA-MB-435; assay: Cytotoxicity against human MDA-MB-435 cells incubated for 72 hrs by MTT assay; type: functional; details: MDA-MB-435, 72 h; summary of the method: as §1
[7] = system: A549; assay: Cytotoxicity against human A549 cells incubated for 72 hrs by MTT assay; type: functional; details: A549, 72 h; summary of the method: as §1
[8] = system: Mus musculus; assay: Toxicity in BALB/C nude mouse xenografted with human HCT116 cells assessed as reduction in body weight at 2 mg/kg, ip administered as a single dose on 17th day and measured on 30 to 33 days post implantation; type: organism-based, HCT-116; set-up: dose 2 mg/kg, route intraperitoneal; details: in vivo
Summary of the method: (§2)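 Cells implanted subcutaneously in right axilla of nude mice; dosing began at tumor volume about 100−300 mm³ (day 17). Randomized, six mice per treatment group and eight controls; ip injection. Tumor volume by caliper, TV = 1/2 × a × b², with body weight every 4 days. Mice sacrificed day 30−33 and tumors removed. Mean SEM, Student's t test versus control.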

[9] = system: HCT-116; assay: Antitumor activity against human HCT116 cells xenografted in BALB/C nude mouse assessed as tumor growth inhibition at 2 mg/kg, ip administered as a single dose on 17th day and measured on 30 to 33 days post implantation; type: functional, organism-based; set-up: dose 2 mg/kg; summary of the method: as §2
[10] = target: T1, DNA topoisomerase 1 (Homo sapiens); assay: Inhibition of Top1 assessed as suppression of supercoiled pBR322 DNA relaxation measuring appearance of short DNA fragments at 100 uM incubated for 15 mins by electrophoresis method
[11] = system: Nucleic Acid; assay: Binding affinity at calf thymus DNA minor groove assessed as displacement of Hoechst 33258 dye incubated for 20 mins by microplate reader based assay; type: nucleic-acid assay; details: Bos taurus
[12] = target: DNA topoisomerase 2-alpha (Homo sapiens) (UniProt P11388); assay: Inhibition of human Top2alpha assessed as suppression of supercoiled pBR322 DNA relaxation at 50 uM incubated for 30 mins by electrophoresis method
[13] = system: U2OS; assay: Cytotoxicity against human U2OS cells incubated for 72 hrs by MTT assay; type: functional; summary of the method: as §1
[14] = system: A549; assay: Antitumor activity against human A549 cells xenografted in BALB/C nude mouse assessed as tumor growth inhibition at 2 mg/kg, ip administered as a single dose on 17th day post implantation and measured on 30 to 33 days post implantation; type: functional, organism-based; set-up: dose 2 mg/kg; summary of the method: as §2
[15] = system: HepG2; assay: Cytotoxicity against human HepG2 cells incubated for 72 hrs by MTT assay; type: functional; details: HepG2, 72 h; summary of the method: as §1
[16] = system: PC-3; assay: Cytotoxicity against human PC3 cells incubated for 72 hrs by MTT assay; type: functional; details: PC-3, 72 h; summary of the method: as §1
[17] = system: Mus musculus; assay: Toxicity in BALB/C nude mouse xenografted with human A549 cells assessed as reduction in body weight at 2 mg/kg, ip administered as a single dose on 17th day and measured on 30 to 33 days post implantation; type: organism-based; set-up: dose 2 mg/kg, route intraperitoneal; details: in vivo; summary of the method: as §2
[18] = system: PANC-1; assay: Cytotoxicity against human PANC1 cells incubated for 72 hrs by MTT assay; type: functional; details: PANC-1, 72 h; summary of the method: as §1
[19] = system: SAOS-2; assay: Cytotoxicity against human Saos2 cells incubated for 72 hrs by MTT assay; type: functional; details: SAOS-2, 72 h; summary of the method: as §1
[20] = system: HL-60; assay: Cytotoxicity against human HL60 cells incubated for 72 hrs by MTT assay; type: functional; details: HL-60, 72 h; summary of the method: as §1
[21] = target: T1, DNA topoisomerase 1 (Homo sapiens); assay: Inhibition of Top1 assessed as suppression of supercoiled pBR322 DNA relaxation measuring appearance of short DNA fragments at 50 uM incubated for 15 mins by electrophoresis method

Chain of DNA topoisomerase 2-alpha (Homo sapiens) (P11388 whole entry): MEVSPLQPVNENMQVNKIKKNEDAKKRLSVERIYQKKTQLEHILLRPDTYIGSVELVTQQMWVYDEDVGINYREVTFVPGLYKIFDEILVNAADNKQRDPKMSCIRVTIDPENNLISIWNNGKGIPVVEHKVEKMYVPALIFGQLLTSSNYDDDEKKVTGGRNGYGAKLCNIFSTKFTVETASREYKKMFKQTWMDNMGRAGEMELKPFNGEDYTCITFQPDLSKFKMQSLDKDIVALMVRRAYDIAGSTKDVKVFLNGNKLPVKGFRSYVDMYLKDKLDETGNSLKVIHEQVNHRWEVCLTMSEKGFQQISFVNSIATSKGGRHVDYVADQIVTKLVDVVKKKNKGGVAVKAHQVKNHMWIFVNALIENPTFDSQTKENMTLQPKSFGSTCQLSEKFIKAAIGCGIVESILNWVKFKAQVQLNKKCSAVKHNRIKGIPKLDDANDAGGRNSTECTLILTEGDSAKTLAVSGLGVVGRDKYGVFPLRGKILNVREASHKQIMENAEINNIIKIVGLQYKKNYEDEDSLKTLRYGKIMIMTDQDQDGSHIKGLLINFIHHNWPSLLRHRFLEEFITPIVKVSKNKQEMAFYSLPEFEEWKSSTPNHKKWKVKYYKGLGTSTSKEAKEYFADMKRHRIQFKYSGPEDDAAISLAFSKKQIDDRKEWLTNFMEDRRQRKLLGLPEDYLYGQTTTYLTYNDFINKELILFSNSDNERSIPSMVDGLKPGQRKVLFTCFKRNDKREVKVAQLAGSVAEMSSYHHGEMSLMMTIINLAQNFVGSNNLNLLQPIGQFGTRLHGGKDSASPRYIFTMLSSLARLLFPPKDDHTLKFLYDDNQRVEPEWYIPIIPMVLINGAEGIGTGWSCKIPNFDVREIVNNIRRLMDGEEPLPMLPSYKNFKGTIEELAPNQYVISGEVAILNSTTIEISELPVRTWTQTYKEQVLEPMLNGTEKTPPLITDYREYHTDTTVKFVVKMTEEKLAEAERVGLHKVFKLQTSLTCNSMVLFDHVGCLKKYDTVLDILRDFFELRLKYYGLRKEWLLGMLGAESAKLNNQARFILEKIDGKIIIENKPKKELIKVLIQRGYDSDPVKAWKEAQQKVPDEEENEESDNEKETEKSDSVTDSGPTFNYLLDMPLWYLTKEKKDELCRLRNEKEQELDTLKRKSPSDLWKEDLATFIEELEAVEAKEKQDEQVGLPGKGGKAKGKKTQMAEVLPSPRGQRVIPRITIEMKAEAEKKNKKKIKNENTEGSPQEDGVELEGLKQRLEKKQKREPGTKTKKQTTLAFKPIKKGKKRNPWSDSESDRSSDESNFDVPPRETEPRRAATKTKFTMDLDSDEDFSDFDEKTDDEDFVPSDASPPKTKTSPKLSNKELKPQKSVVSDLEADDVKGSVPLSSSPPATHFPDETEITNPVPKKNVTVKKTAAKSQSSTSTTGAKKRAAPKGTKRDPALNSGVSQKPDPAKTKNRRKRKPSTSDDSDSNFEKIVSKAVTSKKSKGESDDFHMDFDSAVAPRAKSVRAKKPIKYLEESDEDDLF

Compound | GI50 [2] [nM] | GI50 [6] [nM] | GI50 [7] [nM] | inhibition [10] | inhibition [12] | further results
CN1c2ccc(O)cc2C(=O)N2CCc3c([nH]c4ccc(O)cc34)C21 (stereo not given) | 7 | 3 | 750 | Active | Active | Activity [1]: inactive; inhibition [3]: Active; inhibition [4]: inactive; Activity [5]: inactive; Activity [8]: Toxic; TGI [9]: Active; Activity [11]: inactive
COc1cc([C@@H]2c3cc4c(cc3[C@@H](O[C@@H]3O[C@@H]5CO[C@@H](C)O[C@H]5[C@H](O)[C@H]3O)[C@H]3COC(=O)[C@H]23)OCO4)cc(OC)c1O | – | – | – | – | Active | inhibition [4]: Active
CN1c2cccc(O)c2C(=O)N2CCc3c([nH]c4ccc(O)cc34)C21 (stereo not given) | 9 | 13 | 230 | Active | – | Activity [1]: inactive; inhibition [3]: Active; inhibition [4]: inactive; Activity [5]: inactive; Activity [11]: inactive
CN1c2cccc(O)c2C(=O)N2CCc3c([nH]c4ccccc34)C21 (stereo not given) | 2140 | 240 | 62400 | Active | Active | –
COc1ccc2[nH]c3c(c2c1)CCN1C(=O)c2cc(N)ccc2N(C)C31 (stereo not given) | 6600 | 12000 | 62000 | – | Active | –
CN1c2ccc(F)cc2C(=O)N2CCc3c([nH]c4ccc(O)cc34)C21 (stereo not given) | < 3 | < 3 | < 3 | Active | Active | GI50 [13]: > 296 µM; TGI [14]: inactive; GI50 [15]: 23800 nM; GI50 [16]: 92.3 µM; Activity [17]: Non-toxic; GI50 [18]: < 3 nM; Activity [8]: Non-toxic; GI50 [19]: > 296 µM; TGI [9]: Active; GI50 [20]: < 3 nM
CN1c2ccc(Cl)cc2C(=O)N2CCc3c([nH]c4ccc(O)cc34)C21 (stereo not given) | 5 | 5 | 120 | Active | Active | inhibition [21]: Active; Activity [8]: Toxic; TGI [9]: Active
CN1c2ccc(N)cc2C(=O)N2CCc3c([nH]c4ccccc34)C21 (stereo not given) | 8920 | 150 | > 200000 | Active | – | –
CC[C@@]1(O)C(=O)OCc2c1cc1n(c2=O)Cc2cc3ccccc3nc2-1 [CAMPTOTHECIN] | 83 | 33 | 170 | – | – | GI50 [13]: > 287 µM; GI50 [15]: 220 nM; GI50 [16]: > 287 µM; GI50 [18]: 6290 nM; GI50 [19]: > 287 µM; GI50 [20]: < 3 nM
CN1c2ccc(O)cc2C(=O)N2CCc3c([nH]c4ccccc34)C21 (stereo not given) | 13 | < 3 | > 200000 | Active | inactive | –
Cc1cccc2c1N(C)C1c3[nH]c4ccccc4c3CCN1C2=O (stereo not given) | 11 | 84 | 230 | Active | – | –
CN1c2ccc(Cl)cc2C(=O)N2CCc3c([nH]c4ccccc34)C21 (stereo not given) | < 3 | < 3 | < 3 | Active | inactive | TGI [14]: inactive; Activity [17]: Non-toxic
COc1ccc2[nH]c3c(c2c1)CCN1C(=O)c2c(OC)cccc2N(C)C31 (stereo not given) | 42000 | 21000 | 98000 | – | – | –
CN1c2ccccc2C(=O)N2CCc3c([nH]c4ccc(F)cc34)C21 (stereo not given) | 8560 | 27400 | 6850 | – | – | –
CN1c2ccccc2C(=O)N2CCc3c([nH]c4c(Cl)cccc34)C21 (stereo not given) | < 3 | < 3 | 2550 | Active | inactive | GI50 [13]: > 296 µM; inhibition [21]: Active; GI50 [15]: 2310 nM; GI50 [16]: > 296 µM; GI50 [18]: 120 nM; Activity [8]: Toxic; GI50 [19]: > 296 µM; TGI [9]: Active; GI50 [20]: < 3 nM
CN1c2ccc(Br)cc2C(=O)N2CCc3c(n(C(=O)c4ccc(Cl)cc4)c4ccccc34)C21 (stereo not given) | 39700 | 8720 | > 200000 | – | – | –
CC[C@@]1(O)C(=O)OCc2c1cc1n(c2=O)Cc2cc3c(CN(C)C)c(O)ccc3nc2-1 [TOPOTECAN] | 400 | 34 | 3960 | – | – | –
